INS promoter inh: TRM-6 insulin promoter activity inhibition. TRM-6 cells (human fetal islet line), insulin promoter-eGFP reporter, imaging; reporter expression induced with tamoxifen. inhibition, % at 2 µM. hit rate 0.9% among 130,000;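 active = inhibition above the mean plus 3 SD, with well images judged a real hit on visual review, cut at about 60% in these data, passing the limit was not always enough; inconclusive = inhibition over the cutoff but images rejected on review; inactive = inhibition not above the cutoff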
bCat nuc transl: beta-catenin nuclear translocation modulation | HeLa beta-catenin nuclear translocation, immunofluorescence imaging | nuclear translocation activity, % at 5 µM | hit rate 0.3% among 190,000 | AID 1665;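 active = nuclear translocation activity above 50% at 5 µM, with a well cell count of 50 or more; inconclusive = wells under 50 cells across six images, flagged as toxic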;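 note: per-cell ratio of nuclear to cytoplasmic median beta-catenin stain intensity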
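Test system: human HeLa cells, native beta-catenin. Compound dosing: 5 µM primary single dose, 0.1% DMSO, 0.02–20 µM confirmation series. Incubation: compound exposure 24 h at 37°C. Detection: beta-catenin immunostaining with DAPI counterstain, 20x imaging, 6 fields/well. Read-out basis: Nuclear/cytoplasmic beta-catenin signal ratio, % activation.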
MT stabilizer: microtubule stabilization, imaging screen. HeLa tubulin immunostaining HCS, 24 h; share of cells brighter than vehicle mean+2SD. % tubulin-high responders, % at 10 µM. hit rate 0.83% among 200,000. AID 2205;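 active = plate Z-score above 3 for both tubulin-high and condensed-nucleus cell shares, with cell loss under 80%, at 10 µM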;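 note: anti alpha tubulin signal scored within the nucleus-defined area of each cell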
ROMK mod: human ROMK K+ channel modulation, primary screen; P48048; Tet-inducible ROMK, thallium flux fluorescence; actives lie on both sides; B-score at 10 µM; hit rate 2% among 130,000;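 active = signal ratio slope over the read window, or its plate-corrected B-score, at least 3 SD from the plate mean, either direction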;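 note: B-score of the F/F0 ratio slope over 7 to 12 s after thallium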
Target sequence (P48048 whole entry, looked up): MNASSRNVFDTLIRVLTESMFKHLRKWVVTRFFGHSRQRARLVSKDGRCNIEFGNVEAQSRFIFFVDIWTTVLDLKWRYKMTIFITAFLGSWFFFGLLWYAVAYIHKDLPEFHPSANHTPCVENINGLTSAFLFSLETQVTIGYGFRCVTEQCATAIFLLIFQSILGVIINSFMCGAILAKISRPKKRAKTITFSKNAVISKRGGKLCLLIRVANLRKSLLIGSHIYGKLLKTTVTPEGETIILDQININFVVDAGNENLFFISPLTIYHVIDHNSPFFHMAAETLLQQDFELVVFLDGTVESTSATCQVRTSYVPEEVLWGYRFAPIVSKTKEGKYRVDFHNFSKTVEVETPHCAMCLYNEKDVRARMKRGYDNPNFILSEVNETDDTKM
HSV replic up: HSV replication enhancement | HSV replication augmentation in cells, fold increase | hit rate 0.005% among 220,000 | AID 1956 | maximum fold increase; in the data active = maximum fold increase above about 1.5; inconclusive = no clear call, values can overlap the other calls; tested in PC3 cells
ROMK retest: confirmation of human ROMK potassium channel modulators; ROMK thallium flux, fluorescence ratio; stronger effect = lower value; shares compounds with ROMK mod; AID 1917; normalized thallium flux (F/F0 slope) at 10 µM; hit rate 54% among 3,000;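 active = Flux at 10 µM at least 3 SD below or above vehicle control mean in one or both replicates; inconclusive = no clear call, values can overlap the other calls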
A number is an active result; . = inactive; ? = inconclusive; / = not tested or not shown. Most compounds without a hit are left out; they make up all but 2.4% or so of the library.

SMILES	INS promoter inh	bCat nuc transl	MT stabilizer	ROMK mod	HSV replic up	ROMK retest
O=C(N/N=C/c1cn(-c2ccccc2)nc1-c1cc2ccccc2o1)c1ccncc1	.	.	.	.	.	/
COc1ccc(/C=C/C(=O)Nc2cccc(C(C)=O)c2)cc1	.	.	.	1.4	.	?
O=C(Nc1ccccc1-c1nc2ccccc2o1)c1ccc2c(c1)OCCO2	.	/	15	/	/	/
Cn1c(/C(C#N)=C/c2cccc(O)c2)nc2ccccc21	/	.	.	-5	.	0.049
CCC1(CC)Cc2ccccc2-c2nc(NCCCO)[nH]c(=O)c21	/	.	.	.	.	/
CN(C)c1nc(C=C(C#N)C#N)c(Cl)n1-c1ccc(F)cc1	/	.	.	-3.92	.	0.0593
COc1ccc2c(c1)c(C(O)CN1CCC(Cc3ccccc3)CC1)c(C)n2C (stereo unspecified)	.	.	.	/	/	0.058
COc1ccccc1NC(=O)/C=C/c1ccc2c(c1)OCO2	/	.	19.3	5.13	.	.
COc1ccc(Nc2nc(-c3cccc([N+](=O)[O-])c3)nc3ccccc23)cc1	.	.	.	.	.	/
Cc1ccc2c(c1)C(=O)C(=O)N2CCCOc1ccccc1	.	.	.	3.6	.	.
CCNC(=O)c1c(O)c2ccccc2[nH]c1=O	.	.	.	2.6	.	.
Cc1ccc2nsnc2c1NC(=O)c1cncc(Br)c1	/	.	.	.	.	/
COc1ccc(-c2noc(-c3cccs3)n2)cc1OC	/	.	/	/	.	/
COc1cc(CC(=O)OCC(=O)Nc2sccc2C(N)=O)cc(OC)c1OC	91	.	.	.	.	0.062
COc1ccccc1NC(=O)CSc1nnc(C2CCCCC2)n1-c1ccccc1	/	.	/	/	.	/
Cc1ccc(-c2csc(N(C)C(=O)c3c(C)nn(-c4ccccc4)c3Cl)n2)cc1	/	.	.	/	.	/
COc1cc(CNCCCN2CCOCC2)cc(Br)c1OCc1ccc(Cl)cc1	/	.	.	-3.8	.	?
COc1ccc(-c2[nH]c(-c3ccccc3)nc2SCC(=O)NCc2ccco2)cc1OC	/	/	.	/	.	/
NC1=CC(=O)c2cccc3cccc1c23	.	/	.	-3.8	.	0.051
CCc1nc(NCCCN2CCOCC2)c2oc3ccccc3c2n1	.	/	.	/	.	/
CCN(CC)c1ccc2ccc(=O)oc2c1	/	.	.	.	.	/
CC12CCC(C(=O)N(CSC(=S)N/N=C\c3ccccc3Cl)C1=O)C2(C)C (stereo unspecified)	.	/	.	.	.	/
O=C(Nc1cccc(C(F)(F)F)c1)c1ccccc1NC(=O)C1CCCCC1	.	.	.	/	.	/
COC(=O)c1ccc(COC(=O)CNS(=O)(=O)c2ccc(C)cc2)cc1	73.0	/	.	.	.	/
COC(=O)C1=C(C)NC(C)=C(C(=O)OC)C1c1cn(-c2ccccc2)nc1-c1ccco1	/	.	.	/	.	/
SMILES	INS promoter inh	bCat nuc transl	MT stabilizer	ROMK mod	HSV replic up	ROMK retest
Cc1cc(C2N=C(N)Nc3nc4ccccc4n32)c(C)n1-c1ccccc1Cl (stereo unspecified)	.	.	.	-5	.	0.059
COc1ccc(-c2ccc(N)[n+](CCCC(=O)O)n2)cc1	/	/	/	/	.	/
N#C/C(=C\c1cccs1)C(=O)c1ccccc1Cl	/	.	/	/	.	0.0517
COc1ccc(/C=N/NC(=O)c2c(C)nc3ccc(Br)cn23)cc1OC	/	.	/	.	.	/
COc1ccc(CCNC(=O)COC(=O)c2ccc(N3CCCC3=O)cc2)cc1	.	.	.	1.44	.	.
O=C(NCC1CCCO1)c1c(O)c2cccc3c2n(c1=O)CC3 (stereo unspecified)	.	.	.	.	.	/
CCCOc1ccccc1C1CC(=O)NC(C)=C1C(=O)OCC(C)C (stereo unspecified)	.	.	.	.	.	/
O=C(NC1CCCCCCC1)C1c2ccccc2C(=O)N1Cc1ccco1 (stereo unspecified)	.	.	.	/	.	?
CCOc1cc(C(=O)Nc2ccc(F)cc2)cc(Br)c1OC	.	.	.	/	.	/
CC(/C=N/NC(=O)Cc1cccs1)=C\c1ccccc1	.	.	.	.	.	/
COc1ccc(CCNc2cc(N3CCN(C(=O)c4ccc(C)cc4)CC3)ccc2[N+](=O)[O-])cc1OC	.	.	.	.	.	/
CCOC(=O)c1ccc(NC(=S)NCCc2ccc(OC)c(OC)c2)cc1	/	.	/	.	.	/
CN(C)C(C)(C)C#CCC(c1ccccc1)c1ccccc1	/	.	.	.	.	/
CCOC(=O)c1c(NC(=S)Nc2ccccc2)sc2c1CCN(CCc1ccccc1)C2	.	.	.	/	/	0.061
Cc1cccc(C(C)C)c1NC(=O)COC(=O)COc1ccc2c(C)cc(=O)oc2c1	/	.	.	/	.	/
Cc1ccc(N=Nc2[nH]c3ccccc3c2O)cc1	.	.	.	-4.8	/	0.056
Cc1ccc(CCNc2ccc3ccccc3c2)cn1	.	/	.	.	.	/
COc1cc(C)ccc1OCCOCCOc1ccc([N+](=O)[O-])cc1	.	.	.	-1.7	.	.
O=C(N/N=C/c1cn(-c2ccccc2)nc1-c1cc2ccccc2o1)c1cccnc1	.	.	.	/	.	.
C=CCOc1ccc(C2NC(=S)NC(C)=C2C(=O)c2ccccc2)cc1OC (stereo unspecified)	/	.	.	/	.	/
CC(=O)N1C(=O)CC(C)N(C(C)=O)c2ccc([N+](=O)[O-])cc21 (stereo unspecified)	/	.	.	/	.	/
CC(C)(C)C(=O)c1cnc(Nc2ccccc2Cl)s1	.	.	.	5.4	.	.
COC(=O)c1ccc(N2CCN(CC(=O)c3ccc(-c4ccccc4)cc3)CC2)c([N+](=O)[O-])c1	/	.	.	.	/	/
CCCc1nn(C)c(C(=O)Nc2ccc3ccccc3c2)c1Cl	.	.	.	.	.	/
Cn1c(SCC(=O)O)nnc1-c1ccc2ncccc2c1	/	.	/	/	.	/
CCOC(=O)N1CCC(Nc2ccc(N3C(=O)C4CCCCC4C3=O)cc2[N+](=O)[O-])CC1 (stereo unspecified)	/	.	.	.	.	/
CC(=O)NCCc1cc2cc(C)c(C)cc2[nH]c1=O	.	.	.	/	/	/
COc1ccc(S(=O)(=O)N2CCCCCC2)cc1NC(=O)c1c2c(nc3ccccc13)CCN(Cc1ccccc1)C2	.	.	.	.	.	/
COCCOC(=O)c1c(NC(=O)CN2CCOCC2)sc(C(N)=O)c1C	/	.	.	/	.	/
